Cl transport mod: modulates chloride dependent transport by human KCC2. actives 2.2% (n = 190,000). B-score of Tl+ flux slope (higher = more flux/activation; lower = inhibition) at 10 µM. KCC2 cells, thallium flux FluoZin-2 fluorescence. Q9H2X9. AID 1456;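 active = thallium flux slope and its plate-corrected score both differing from the plate sample mean at a set confidence after two filtering rounds, in either direction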;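 also: slope of fluorescence scaled to starting intensity during 10 to 20 s after thallium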
KCNQ1 act: potentiators or activators of human KCNQ1 potassium channel | CHO-K1 KCNQ1, thallium flux FluxOR fluorescence; hits give high values | P51787 | B-score at 10 µM | actives 0.35% (n = 310,000);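 active = fluorescence ratio B-score, a plate-corrected score, at least three library SD, with initial intensity B-score within 5 SD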
Target sequence (P51787 whole entry, looked up): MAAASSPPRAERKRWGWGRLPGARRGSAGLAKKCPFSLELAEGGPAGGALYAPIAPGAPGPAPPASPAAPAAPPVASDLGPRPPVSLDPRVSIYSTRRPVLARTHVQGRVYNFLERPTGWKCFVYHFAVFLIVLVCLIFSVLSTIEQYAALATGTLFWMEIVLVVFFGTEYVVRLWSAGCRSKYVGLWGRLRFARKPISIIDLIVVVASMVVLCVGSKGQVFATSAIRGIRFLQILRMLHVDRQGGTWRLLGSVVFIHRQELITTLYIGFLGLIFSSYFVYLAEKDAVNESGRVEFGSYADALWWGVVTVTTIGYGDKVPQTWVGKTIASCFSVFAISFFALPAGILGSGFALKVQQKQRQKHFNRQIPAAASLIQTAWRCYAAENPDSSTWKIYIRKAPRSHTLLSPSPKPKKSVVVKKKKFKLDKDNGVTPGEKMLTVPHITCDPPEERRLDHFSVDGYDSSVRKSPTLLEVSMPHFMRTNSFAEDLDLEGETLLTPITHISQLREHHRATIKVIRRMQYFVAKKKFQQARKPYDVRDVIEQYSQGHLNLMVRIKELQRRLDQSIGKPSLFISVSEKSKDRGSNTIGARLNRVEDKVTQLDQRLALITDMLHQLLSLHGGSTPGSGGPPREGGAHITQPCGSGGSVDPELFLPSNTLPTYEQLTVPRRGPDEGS
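Medium – assay buffer, equal DMSO in all wells · Material – CHO-K1 cell line with stable KCNQ1 potassium channel expression · Signal – kinetic FluxOR thallium fluorescence, 10-s 1-Hz baseline, 110-s post-stimulus read · Compound – single concentration per compound, DMSO matched to controls · Schedule – 37 °C overnight plating, 90-min dark dye load, 20-min compound pretreatment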
KCNK3 block: human KCNK3 channel inhibition, primary screen; O14649; CHO-KCNK3 thallium flux, FluxOR fluorescence; hits give low values; B-score at 10 µM; actives 0.84% (n = 340,000); AID 602410;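 active = B-score under library mean minus 4 SD, starting fluorescence ratio at most library mean plus 5 SD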;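 also: more negative B-score means stronger inhibition of thallium flux through KCNK3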
hERG rescue: hERG (human) protection from proarrhythmic block; Q12809; CHO-hERG, FluxOR thallium flux, dofetilide IC70 present; activation (rescue from dofetilide block), less the hit threshold, % at 10 µM; actives 0.51% (n = 310,000);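 active = activation above the mean of controls blocked by dofetilide plus 5 SD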;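 also: thallium influx through hERG after potassium depolarization seen as dye fluorescence rise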
KCNQ1 block: blocks the human KCNQ1 potassium channel; P51787; CHO-K1 KCNQ1, FluxOR thallium flux fluorescence; hits give high values; B-score at 10 µM; actives 1.3% (n = 310,000);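 active = compounds whose thallium flux B-score, printed positive for inhibition, exceeds three library SD while starting fluorescence stays within three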;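 also: channel opened by potassium depolarization with thallium stimulus after 20 min compound exposure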
KCNK9 block: inhibitors of human KCNK9 two-pore domain potassium channel | Q9NPC2 | HEK293 KCNK9, FluxOR thallium flux fluorescence; hits give low values | B-score at 10 µM | actives 1.2% (n = 310,000) | AID 488922;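 active = ratio B-score over 3 SD below the library mean, with starting fluorescence within 5 SD of its mean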;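 also: negative B-score means less thallium flux so channel inhibition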
KCC2 secondary: confirmation of human KCC2 transport modulators; shares compounds with Cl transport mod; HEK293-KCC2, thallium flux, FluoZin2 fluorescence; hits give high values; normalised thallium flux (F/F0 slope) at 10 µM; actives 15% (n = 3,700);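 active = thallium flux slope above the same plate's solvent-only control mean plus 3 SD; inconclusive = the two replicate wells disagree; inactive = no significant difference from solvent-only control wells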
KCC2 bumet counter: bumetanide-insensitive thallium flux in KCC2 cells with ouabain, counter-screen; shares compounds with Cl transport mod; HEK293-KCC2 + bumetanide/ouabain, thallium flux FluoZin2; hits give high values; normalized thallium flux at 10 µM; actives 49% (n = 3,700); AID 1714;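 active = thallium entry rate above the same plate's blocked-transporter control wells by more than 3 SD; inconclusive = the two repeat wells disagree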;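 also: raw slope of fluorescence over initial fluorescence between 10 and 20 s after thallium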
KCC2 secondary2: KCC2 (human) modulation, second secondary assay; HEK293-KCC2, thallium flux FluoZin2 fluorescence; actives lie on both sides; F/F0 rise rate, 10–20 s post-thallium; shares compounds with Cl transport mod; normalized thallium flux at 10 µM; actives 23% (n = 3,700); AID 1715;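 active = thallium flux slope more than 3 SD above or below the plate's solvent-only control mean, mostly below; inconclusive = the two repeat wells disagreed; inactive = no significant shift from solvent-only controls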
HEK counter1: counter-screen for KCC2 modulators: effect in parental HEK293 cells. thallium flux FluoZin2, ouabain; baseline-ratio fluorescence slope, 10–20 s after thallium. actives 46% (n = 3,700). AID 1716. thallium flux rate (normalised fluorescence) at 10 µM. shares compounds with Cl transport mod;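 active = thallium flux rate significantly above the same plate's solvent-only control wells, beyond their mean plus 3 SD; inconclusive = the two replicate wells gave conflicting results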
KCC2 ouabain: modulates human KCC2 on retest with ouabain; shares compounds with Cl transport mod; actives 48% (n = 3,700); raw Tl+ flux slope (below DMSO = inhibition, above = activation) at 10 µM; HEK293-KCC2, thallium flux FluoZin2 fluorescence; bidirectional: low = inhibitor, high = activator;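 active = thallium flux slope beyond 3 SD from same-plate DMSO control mean in most replicates, usually higher, sometimes lower; inconclusive = repeat tests gave conflicting results; inactive = no significant difference from controls in most replicates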;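 also: slope of initial-normalized fluorescence between seconds 10 and 20 after thallium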
HEK293 Tl flux2: parental HEK flux effect, counter-screen 2; shares compounds with Cl transport mod; HEK293 parental, thallium flux FluoZin-2 fluorescence slope; thallium flux slope at 10 µM; actives 33% (n = 3,700);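 active = thallium flux slope above the same plate's solvent-control mean plus 3 SD in both duplicate wells; inconclusive = duplicate wells that disagreed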;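 also: run without ouabain in cells lacking the KCC2 cotransporter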
Large screens that a line does not name were inactive (follow-up assays come after a bar, where shown). Rows were chosen to be rich in hits. Some 4.1% of all compounds tested hit in one or more screens of this group.

CC(C)N1C(=O)C2C(C(=O)NCc3ccccc3)C3C=CC2(O3)C1C(=O)NC(C)(C)C (stereo not drawn)	Cl transport mod 2.8 | KCC2 secondary inactive | KCC2 bumet counter inactive | KCC2 secondary2 inactive | HEK counter1 inactive | KCC2 ouabain inactive | HEK293 Tl flux2 inactive
O=C(Nc1cccc(Cl)c1Cl)C1CCCO1 (stereo not drawn)	none (no result: Cl transport mod)
CN(C)c1ccc(C(CNC(=O)c2cccs2)N(C)C)cc1 (stereo not drawn)	none (no result: Cl transport mod)
CC(C)(C)S(=O)(=O)N1Cc2cc(=O)n(Cc3ccccc3)c(CCO)c2[C@H]1CCO	none (no result: Cl transport mod, KCNQ1 act, hERG rescue, KCNQ1 block, KCNK9 block)
CC1(C)CC(NS(=O)(=O)c2ccc(C(C)(C)C)cc2)CC(C)(C)N1	none (no result: Cl transport mod)
COC(=O)c1ccc(-c2ccc(/C=N/N3C(=O)C4C5C=CC(C6CC56)C4C3=O)o2)cc1 (stereo not drawn)	none
C=CCn1c(-c2cccc3ccccc23)n[nH]c1=S	none
Cn1c(-c2sc3cc(C(F)(F)F)cnc3c2-c2cccs2)n[nH]c1=S	Cl transport mod 10 | KCC2 secondary inactive | KCC2 bumet counter 0.015 | KCC2 secondary2 inactive | HEK counter1 0.0099 | KCC2 ouabain inconclusive | HEK293 Tl flux2 inactive
Cc1cccc(C)c1-n1cccc1/C=C1/C(=N)N2C(=NC1=O)SN=C2S(C)(=O)=O	Cl transport mod -4.5 | KCC2 secondary inactive | KCC2 bumet counter inactive | KCC2 secondary2 inactive | HEK counter1 inactive | KCC2 ouabain 0.015 | HEK293 Tl flux2 inactive
C/C(=N\NC(=S)Nc1ccccc1C)c1cc2ccccc2o1	Cl transport mod 40 | KCC2 secondary inactive | KCC2 bumet counter 0.047 | KCC2 secondary2 0.048 | HEK counter1 0.043 | KCC2 ouabain 0.052 | HEK293 Tl flux2 0.035
O=C(CCCN1C(=O)NC2(CCCC2)C1=O)Nc1cccc(S(=O)(=O)N2CCOCC2)c1	none (no result: Cl transport mod, KCNQ1 act, hERG rescue, KCNQ1 block, KCNK9 block)
COc1ccccc1Oc1ncnc2c1cnn2-c1ccccc1	Cl transport mod -5 | KCC2 secondary inconclusive | KCC2 bumet counter inactive | KCC2 secondary2 inactive | HEK counter1 inactive | KCC2 ouabain 0.015 | HEK293 Tl flux2 inactive
CN(CC(=O)Nc1cc(S(=O)(=O)N2CCCC2)ccc1Cl)Cc1cccs1	Cl transport mod -5.3 | KCC2 secondary inconclusive | KCC2 bumet counter inactive | KCC2 secondary2 inactive | HEK counter1 inactive | KCC2 ouabain 0.014 | HEK293 Tl flux2 inactive
CCn1c(O)c(N=NC(=S)NCC2CCCO2)c2ccccc21 (stereo not drawn)	Cl transport mod 53, hERG rescue 6.3 | KCC2 secondary inactive | KCC2 bumet counter 0.078 | KCC2 secondary2 0.058 | HEK counter1 0.055 | KCC2 ouabain 0.067 | HEK293 Tl flux2 0.056
O=c1[nH]c(=O)n(C2CCCO2)cc1F (stereo not drawn)	Cl transport mod 7.51 | KCC2 secondary inactive | KCC2 bumet counter inactive | KCC2 secondary2 inactive | HEK counter1 inactive | KCC2 ouabain inactive | HEK293 Tl flux2 inactive
CCOC(=O)C1=C(Cc2ccc(F)cc2)C(=O)c2ccccc2C1=O	none
O=C(Nc1nc(-c2cccs2)cs1)c1cccc(S(=O)(=O)N2CCCCCC2)c1	none (no result: Cl transport mod)
CCn1c(NC(=O)c2cccs2)nc2ccccc21	Cl transport mod 27 | KCC2 secondary inactive | KCC2 bumet counter 0.03 | KCC2 secondary2 inactive | HEK counter1 0.019 | KCC2 ouabain inconclusive | HEK293 Tl flux2 0.021
Cc1cc(N2CCN(C)CC2)nc2ccc(NC(=O)CCC(=O)NCCc3ccc(Cl)cc3)cc12	none (no result: Cl transport mod)
CC(C)N(Cc1nc(-c2ccc(Cl)cc2)no1)C(=O)/C=C/c1ccccc1	none
CCOc1ccc2nc(N3CCCC(C(=O)NCCCN4CC(C)CC(C)C4)C3)sc2c1 (stereo not drawn)	none (no result: Cl transport mod)
CCCCCn1c(CNC(=O)CCC)nc2ccccc21	Cl transport mod -4.64 | KCC2 secondary inactive | KCC2 bumet counter inactive | KCC2 secondary2 inactive | HEK counter1 inactive | KCC2 ouabain inactive | HEK293 Tl flux2 inconclusive
Cc1cccc(NC(=O)CSCC(=O)Nc2cc(Cl)ccc2N2CCN(C)CC2)c1	none (no result: Cl transport mod)
O=C(O)c1cccc(N2CCCC2=O)c1	none
Cc1ccc(C(C#N)c2ccc3c(C(F)(F)F)cc(C(F)(F)F)nc3n2)cc1 (stereo not drawn)	Cl transport mod 13, KCNQ1 act 43, hERG rescue 10 | KCC2 secondary 0.022 | KCC2 bumet counter 0.065 | KCC2 secondary2 inconclusive | HEK counter1 0.017 | KCC2 ouabain 0.033 | HEK293 Tl flux2 0.016
COc1ccccc1Cn1c(=S)[nH]c2cc(C(=O)NC(C)C)ccc2c1=O	none (no result: Cl transport mod)
CCc1ccc(CN(C)C(=O)C2CCC(=O)N(CC3CCCCC3)C2)cc1 (stereo not drawn)	none (no result: Cl transport mod)
COc1cc(/C=N/N(C)c2ccccc2)ccc1O	Cl transport mod -4.13 | KCC2 secondary inactive | KCC2 bumet counter inactive | KCC2 secondary2 0.0247 | HEK counter1 inactive | KCC2 ouabain inconclusive | HEK293 Tl flux2 inactive
Cc1ccc(Cn2c(N3CCN(C)CC3)nc3c2c(=O)[nH]c(=O)n3C)cc1	none (no result: Cl transport mod)
O=C(NC1CC(=O)N(c2ccc3c(c2)OCCO3)C1)N1CCCCC1 (stereo not drawn)	none (no result: Cl transport mod)
CCCn1nnc(NC(=O)Cc2ccccc2)n1	none
C/C(=N\NC(=S)Nc1c(C)cccc1C)c1cc2ccccc2o1	Cl transport mod 8.6 | KCC2 secondary inactive | KCC2 bumet counter 0.012 | KCC2 secondary2 inactive | HEK counter1 0.017 | KCC2 ouabain inconclusive | HEK293 Tl flux2 0.013
COc1ccc(C(=O)On2c(-c3ccc(Br)cc3)nc3ccccc3c2=O)cc1	Cl transport mod 5.8, KCNQ1 act 10 | KCC2 secondary inactive | KCC2 bumet counter inconclusive | KCC2 secondary2 0.0388 | HEK counter1 0.0118 | KCC2 ouabain inconclusive | HEK293 Tl flux2 0.0219

Screening data deposited in PubChem by several laboratories.
